# Screening data: PubChem BioAssay, Johns Hopkins Ion Channel Center
# Most compounds without a hit are left out; they make up all but 3.8% or so of the library.
# KCNK3 inh: human KCNK3 channel inhibition, primary screen. O14649. CHO-KCNK3 thallium flux, FluxOR fluorescence; stronger effect = lower value. B-score at 10 µM. 0.84% of 340,000 active;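 active means B-score under library mean minus 4 SD, starting fluorescence ratio at most library mean plus 5 SD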;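 further: more negative B-score means stronger inhibition of thallium flux through KCNK3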
# hERG rescue: hERG (human) protection from proarrhythmic block; Q12809; CHO-hERG, FluxOR thallium flux, dofetilide IC70 present; activation (rescue from dofetilide block), less the hit threshold, % at 10 µM; 0.51% of 310,000 active;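 active means activation above the mean of controls blocked by dofetilide plus 5 SD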;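 further: thallium influx through hERG after potassium depolarization seen as dye fluorescence rise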
# Target sequence (Q12809 whole entry, looked up): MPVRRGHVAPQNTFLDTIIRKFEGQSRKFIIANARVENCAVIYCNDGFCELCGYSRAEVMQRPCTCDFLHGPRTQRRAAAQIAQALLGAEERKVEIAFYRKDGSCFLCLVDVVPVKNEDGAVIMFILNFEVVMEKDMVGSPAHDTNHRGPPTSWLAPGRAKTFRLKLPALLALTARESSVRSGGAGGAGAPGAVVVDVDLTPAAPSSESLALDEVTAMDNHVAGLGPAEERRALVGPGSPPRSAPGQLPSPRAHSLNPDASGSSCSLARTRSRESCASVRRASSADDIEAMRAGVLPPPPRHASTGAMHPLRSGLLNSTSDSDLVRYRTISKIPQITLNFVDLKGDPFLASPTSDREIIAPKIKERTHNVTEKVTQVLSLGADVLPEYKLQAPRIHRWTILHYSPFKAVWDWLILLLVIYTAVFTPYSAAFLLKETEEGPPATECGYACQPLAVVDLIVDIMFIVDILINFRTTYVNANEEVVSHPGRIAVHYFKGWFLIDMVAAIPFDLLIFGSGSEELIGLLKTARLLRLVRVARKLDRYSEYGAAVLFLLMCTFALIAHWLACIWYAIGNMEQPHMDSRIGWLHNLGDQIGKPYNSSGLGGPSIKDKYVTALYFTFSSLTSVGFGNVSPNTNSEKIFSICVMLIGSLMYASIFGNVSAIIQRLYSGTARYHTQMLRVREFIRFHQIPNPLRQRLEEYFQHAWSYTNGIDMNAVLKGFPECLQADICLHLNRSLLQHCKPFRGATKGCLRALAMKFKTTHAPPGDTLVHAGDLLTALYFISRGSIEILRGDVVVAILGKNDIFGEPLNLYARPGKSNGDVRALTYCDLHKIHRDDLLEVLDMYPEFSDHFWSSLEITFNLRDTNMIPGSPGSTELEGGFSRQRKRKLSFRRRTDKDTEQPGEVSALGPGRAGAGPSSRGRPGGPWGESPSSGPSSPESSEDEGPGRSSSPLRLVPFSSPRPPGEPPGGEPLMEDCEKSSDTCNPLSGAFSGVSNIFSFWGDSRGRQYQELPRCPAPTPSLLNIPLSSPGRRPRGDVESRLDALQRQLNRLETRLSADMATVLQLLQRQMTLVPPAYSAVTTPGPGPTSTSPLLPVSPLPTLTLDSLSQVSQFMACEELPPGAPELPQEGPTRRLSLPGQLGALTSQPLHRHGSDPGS
# KCNQ1 pot: potentiators or activators of human KCNQ1 potassium channel. 0.35% of 310,000 active. CHO-K1 KCNQ1, thallium flux FluxOR fluorescence; stronger effect = higher value. AID 2648. B-score at 10 µM;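 active means fluorescence ratio B-score, a plate-corrected score, at least three library SD, with initial intensity B-score within 5 SD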
#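 Material: CHO-K1 cells stably expressing KCNQ1. Medium: assay buffer for compound exposure, DMSO matched across wells. Reagent: K+/Tl+ depolarizing stimulus. Compound dosing: single-concentration screen. Times: 37 °C overnight plating, 90-min dark dye load, 20-min compound pretreatment. Technique: FluxOR Tl+ flux fluorescence.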
# Kir21 inh: blocks the mouse Kir2.1 inward-rectifier potassium channel. 0.85% of 310,000 active. P35561. HEK293-Kir2.1, FluxOR thallium flux fluorescence; stronger effect = lower value. B-score at 10 µM;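 active means fluorescence ratio B-score at or below minus 3 SD of library scores, with starting-brightness B-score within 2 SD, cut at about -4.2 in these data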;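 further: channel flux triggered by added potassium and thallium sulfate stimulus; B-score of peak minus minimum fluorescence over baseline after thallium stimulus; more negative B-score means stronger Kir2.1 block with less thallium influx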
# KCNK9 inh: inhibitors of human KCNK9 two-pore domain potassium channel; Q9NPC2; HEK293 KCNK9, FluxOR thallium flux fluorescence; stronger effect = lower value; B-score at 10 µM; 1.2% of 310,000 active; AID 488922;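 active means ratio B-score over 3 SD below the library mean, with starting fluorescence within 5 SD of its mean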;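 further: negative B-score means less thallium flux so channel inhibition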
# KCNQ1 inh: human KCNQ1 channel inhibition; B-score at 10 µM; CHO-K1 KCNQ1, FluxOR thallium flux fluorescence; stronger effect = higher value; 1.3% of 310,000 active; P51787;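 active means compounds whose thallium flux B-score, printed positive for inhibition, exceeds three library SD while starting fluorescence stays within three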;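 further: channel opened by potassium depolarization with thallium stimulus after 20 min compound exposure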
# KCNK9 inh conf: confirmation of human KCNK9 potassium channel inhibitors; shares compounds with KCNK9 inh; HEK293 KCNK9 cells, FluxOR thallium flux fluorescence; inhibition, % at 10 µM; 43% of 4,900 active; AID 492992;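 active means thallium signal inhibited by more than 5 SD of the compound-free buffer control wells, on both duplicate plates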;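 further: 0% = assay buffer control wells without compound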
# Kir2-1 spec: tests whether KCNK9 modulators also affect mouse Kir2.1 | shares compounds with KCNK9 inh | AID 492993 | 4% of 4,900 active | Kir2.1 cells, FluxOR thallium flux fluorescence | inhibition, % at 10 µM;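 active means thallium signal drop more than 5 SD beyond the mean of the no-compound control wells, seen in both duplicate plates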;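 further: signal is fluorescence rise after thallium addition divided by baseline fluorescence; plate controls were assay buffer only for no effect and full block by chlorpromazine control for full effect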
# KCNK9 uninduced: second counter-screen for KCNK9 modulators: effect in non-induced cells; inhibition, % at 10 µM; non-induced KCNK9-HEK293, FluxOR thallium flux; 40% of 4,900 active; shares compounds with KCNK9 inh;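 active means thallium signal drop beyond 5 SD of the untreated control mean, on both duplicate plates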;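 further: plate controls were buffer only IC0 wells for no effect and SID17386958 at its maximal inhibitory level for full effect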
# Active calls of the source: *; i = inactive; · = not tested or not shown.
SMILES,KCNK3 inh,hERG rescue,KCNQ1 pot,Kir21 inh,KCNK9 inh,KCNQ1 inh,KCNK9 inh conf,Kir2-1 spec,KCNK9 uninduced
COc1ccc2nc(NC(=O)CCNC(=O)c3ccco3)sc2c1,i,·,·,·,·,·,·,·,·
CC(C)(C)n1nnnc1C(c1ccc(C(F)(F)F)cc1)N(Cc1ccccc1)Cc1ccco1 (configuration not stated),i,-4,i,0.74,-11*,6*,52%*,i,33%*
COc1ccccc1OCc1nc(C#N)c(N2CC(C)CC(C)C2)o1 (configuration not stated),i,-6,i,-0.52,i,i,i,i,i
CCN(CC)c1ccc(/C=N/N2CCN(Cc3cccc4ccccc34)CC2)c(O)c1,i,-8,i,-0.61,i,i,i,i,i
Cc1cc2ccccn2c1C(=O)c1ccccc1Br,i,-8,i,0.68,-8.3*,i,i,i,i
COc1ccc(CNC(=O)c2cccc(-c3ccc(C)c4ccccc34)n2)cc1,i,-11,i,0.22,i,i,i,i,i
COc1ccc(C=O)cc1COc1ccc2c(c1)OCO2,i,·,·,·,·,·,·,·,·
O=C(NCc1ccccc1)C1=C[C@H](c2ccc3c(c2)OCO3)C[C@H](OCCCCO)O1,i,-9,i,0,i,i,i,i,i
COc1ccccc1NC(=O)N1CCCC1C(=O)Nc1ccc2c(c1)OCO2 (configuration not stated),i,-14,i,-0.68,i,i,·,·,·
Cc1ccc(-c2nnc(CSc3nnc(COc4ccccc4)n3-c3ccccc3)o2)cc1,i,-16,i,-2.2,i,i,·,·,·
Cc1cccc(/C=N/n2c(COc3ccccc3)n[nH]c2=S)c1,i,1,14*,-0.84,-9*,i,i,i,i
Cc1cccc(N2CCN(CC(=O)NCc3ccc(Cl)cc3)CC2)c1C,i,-15,i,0.21,i,i,i,i,i
Cc1ccc([N+](=O)[O-])c(OCCN2CCc3ccccc3C2)c1,i,0,i,1.4,i,i,i,i,i
COc1ccc(S(=O)(=O)NC(N)=NCCc2ccccc2)cc1,i,-5,i,0.08,i,i,·,·,·
COc1ccc(-c2cc(C(=O)NC(C)c3ccccn3)c3ccccc3n2)cc1OC (configuration not stated),i,·,·,·,·,·,·,·,·
C#CCN(C(=O)c1cc(COc2ccc(C)c(C)c2)on1)C1CCCCC1,i,-13,i,0.81,i,6*,i,i,i
CCc1nnc(NC(=O)C2Cc3ccccc3CN2S(=O)(=O)c2c(C)c(C)cc(C)c2C)s1 (configuration not stated),i,-7,i,-1.8,-13*,i,i,i,32%*
COC(=O)C1CC2=C(CCCC2=O)N(Cc2ccccc2)C1=O (configuration not stated),i,·,·,·,·,·,·,·,·
CN(C)c1cccc(C(=O)OCC(=O)N2CCc3ccccc3C2)c1,i,-8,i,1.2,i,i,i,i,i
Cc1ccc(C(C)C)c(OCCNS(C)(=O)=O)c1,i,-4,i,-0.3,i,i,·,·,·
O=C(CN1C(=O)/C(=C\c2cccc(Cl)c2)Sc2ccccc21)NCCCN1CCOCC1,i,-13,i,-0.5,i,i,·,·,·
CNC(=S)N1CCC(c2nc3ccccc3s2)CC1,i,0,i,0.17,i,i,·,·,·
COCCCNC(=O)C[C@H]1C[C@H](C(=O)N(C(C)C)C(C)C)[C@@]2(C)c3[nH]c4cc(-c5ccco5)ccc4c3CCN2C1=O,i,·,·,·,·,·,·,·,·
CN(CC(=O)Nc1cccc(S(=O)(=O)NC2=NCCC2)c1)Cc1cccc(F)c1,i,·,·,·,·,·,·,·,·
